Experimental data reported in paper PMC368434 (BMC Gastroenterology, 2004).
pIC50, pKi: −log10 of the molar value.

Experiments:
[1] = target: pig gastric microsomal H,K-ATPase (Sus scrofa, UniProt P19156); test: H,K-ATPase assay; type: biochemical; details: for Attenuation of H,K-ATPase activity: non-physiological concentrations greater than 10^-7 M (up to 1 μM); for Inhibitory activity against H,K-ATPase: physiological concentrations (10^-9–10^-8 M)
gastric H,K-ATPase = details: cited from earlier work; for pIC50: read-out: IC50, gastric proton pump activity
[2] = system: rabbit gastric parietal cells; test: Acid accumulation assay; type: cell-based; details: up to concentrations of 10^-4 M (data not shown)
rat stomach and blood = details: cited from earlier work
rat = details: cited from earlier work
cats = details: cited from earlier work
[3] = 14C-labeled ML 3000, rats; cited from earlier work
[4] = system: bacteria or mammalian cells; rat bone marrow cells; details: cited from earlier work
gastric damage = details: up to 100 mg/kg/d p.o., rat; cited from earlier work
guinea-pig ileum = details: cited from earlier work
[5] = system: IL-8 secretion by human gastric adenocarcinoma (AGS) cells; test: IL-8 secretion by AGS cells; type: cell-based; details: 24 h, read-out: IC50, inhibition of baseline IL-8 secretion
Summary of the method: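 AGS cells in Ham's F-12 with 10% FBS and antibiotics (37°C, 5% CO2), passages 42–56. Seeded at 50,000 cells/100 μl/well and attached 18 hr, then exposed to test compound with or without IL-1β (1 ng/ml) for 24 hr. Medium IL-8 measured by ELISA. Solvent controls included, solvents <1% final. Triplicates, ≥3 experiments; IC50 from three-parameter logistic fit.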

dogs = details: cited from earlier work

pig gastric microsomal H,K-ATPase, sequence (P19156 2-1034 limits assumed): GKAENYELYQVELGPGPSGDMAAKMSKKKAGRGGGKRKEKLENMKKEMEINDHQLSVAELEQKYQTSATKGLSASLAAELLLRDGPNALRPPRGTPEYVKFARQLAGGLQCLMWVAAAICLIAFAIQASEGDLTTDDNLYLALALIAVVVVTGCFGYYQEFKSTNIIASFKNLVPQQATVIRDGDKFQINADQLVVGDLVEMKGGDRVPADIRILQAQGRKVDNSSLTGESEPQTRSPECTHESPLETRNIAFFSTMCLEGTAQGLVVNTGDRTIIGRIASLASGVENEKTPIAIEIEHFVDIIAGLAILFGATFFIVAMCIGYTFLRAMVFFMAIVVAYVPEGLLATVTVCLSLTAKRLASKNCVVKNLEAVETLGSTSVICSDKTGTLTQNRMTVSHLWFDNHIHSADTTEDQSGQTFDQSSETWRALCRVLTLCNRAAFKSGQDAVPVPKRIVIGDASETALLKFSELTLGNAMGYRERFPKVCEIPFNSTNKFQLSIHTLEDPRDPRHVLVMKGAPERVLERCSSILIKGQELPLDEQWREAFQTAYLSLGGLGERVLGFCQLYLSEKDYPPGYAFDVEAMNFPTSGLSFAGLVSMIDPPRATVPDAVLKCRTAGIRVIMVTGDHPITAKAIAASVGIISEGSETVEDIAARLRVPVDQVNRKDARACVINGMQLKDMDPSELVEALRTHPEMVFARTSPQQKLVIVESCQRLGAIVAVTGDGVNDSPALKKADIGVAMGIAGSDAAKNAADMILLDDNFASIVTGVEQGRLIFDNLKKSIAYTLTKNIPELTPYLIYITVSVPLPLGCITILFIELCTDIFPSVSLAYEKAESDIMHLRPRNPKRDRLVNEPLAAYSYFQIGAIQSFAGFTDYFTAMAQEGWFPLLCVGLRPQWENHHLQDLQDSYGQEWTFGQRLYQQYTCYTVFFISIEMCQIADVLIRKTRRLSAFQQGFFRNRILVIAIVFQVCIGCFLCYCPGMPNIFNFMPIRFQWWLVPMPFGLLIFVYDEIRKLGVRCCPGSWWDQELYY
pig gastric microsomal H,K-ATPase, sequence (P18434 whole entry partner): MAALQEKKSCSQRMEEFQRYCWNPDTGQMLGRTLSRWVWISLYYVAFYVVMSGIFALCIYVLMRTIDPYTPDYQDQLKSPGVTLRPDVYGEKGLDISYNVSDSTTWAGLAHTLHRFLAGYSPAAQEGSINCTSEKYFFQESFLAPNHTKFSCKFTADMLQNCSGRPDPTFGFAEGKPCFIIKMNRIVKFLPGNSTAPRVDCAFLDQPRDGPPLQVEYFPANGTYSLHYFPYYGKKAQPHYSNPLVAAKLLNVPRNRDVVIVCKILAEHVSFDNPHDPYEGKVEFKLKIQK

Compound: CCCCC/C=C\C/C=C\C/C=C\C/C=C\CCCC(=O)O [Arachidonic acid]
- pIC50 [1]: 4.78

Compound: COc1ccc2cc([C@H](C)C(=O)O)ccc2c1 [naproxen]
- Inhibitory effect on microsomal H,K-ATPase activity ([1]; concentrations up to 10^-4 M): without inhibitory effects

Compound: Cc1c(OCC(F)(F)F)ccnc1C[S+]([O-])c1nc2ccccc2[nH]1 (centres unmarked) [lansoprazole]
- pIC50 (gastric H,K-ATPase): 5.68

Compound: COC(=O)c1cc2nc([S+]([O-])Cc3ncccc3C)[nH]c2cc1C (centres unmarked) [picoprazole]
- pIC50 (gastric H,K-ATPase): 5.70

Compound: COc1ccc2c(c1)c(CC(=O)O)c(C)n2C(=O)c1ccc(Cl)cc1 [indomethacin]
- Inhibitory effect on microsomal H,K-ATPase activity ([1]; concentrations up to 10^-4 M): without inhibitory effects
- pKi (gastric H,K-ATPase; read-out: Ki, inhibition of gastric H,K-ATPase): 3.17

Compound: CC(=O)Oc1ccccc1C(=O)O [acetyl salicylic acid]
- Effect on acid accumulation by isolated rabbit parietal cells [2]: no effect
- Inhibitory effect on microsomal H,K-ATPase activity ([1]; concentrations up to 10^-3 M): without inhibitory effects

Compound: COCCCOc1ccnc(C[S+]([O-])c2nc3ccccc3[nH]2)c1C (centres unmarked) [rabeprazole]
- pIC50 (gastric H,K-ATPase): 7.14

Compound: CC1(C)Cc2c(-c3ccccc3)c(-c3ccc(Cl)cc3)c(CC(=O)O)n2C1 [ML 3000, [2,2-dimethyl-6-(4-chlorophenyl)-7-phenyl-2,3-dihydro-1H-pyrrolizine-5-yl]-acetic acid]
- Gastric mucosal injury (rat stomach and blood): no gastric mucosal injury
- Leukocyte adherence in mesenteric venules (rat stomach and blood): no effect
- Gastric prostaglandin E2 synthesis (rat stomach and blood; rat stomach and blood): reduces
- Inhibition of gastric or blood leukotriene B4 synthesis (rat stomach and blood; rat): not detected
- Gastric damage and peristaltic disturbance (rat; animal models): neither gastric damage nor peristaltic disturbance
- Rat locomotor activity or hexobarbital-induced sleep (rat): did not affect
- Cardiovascular or respiratory effects (rat; rat): no cardiovascular or respiratory effects
- Urine output (rat; rats): small transient reduction
- Neuromuscular function (cats): without affect
- Distribution and excretion [3]: enterohepatic circulation and glucuronide conjugation
- Genotoxicity: gene mutation frequencies in bacteria or mammalian cells, unscheduled DNA synthesis, chromosomal aberrations in rat bone marrow cells [4]: no effects
- Gastric damage (gastric damage): no gastric damage
- Spasmogenic response (guinea-pig ileum): weak spasmogenic response
- pIC50 [5]: 6.34
- Cardiovascular or respiratory effects (dogs): no cardiovascular or respiratory effects
- pIC50 [1]: 4.79
- Effect of ML 3000 acidification on H,K-ATPase inhibitory profile ([1]; ML 3000 titrated to pHs 2.0 to 7.4 for 30 min, 16.6 μM final concentration): no significant effect
- Reversibility of H,K-ATPase inhibition ([1]; dilution from 100 μM to 3.3 μM): reversible

Compound: CCCCC/C=C\C[C@@H](O)/C=C/C=C/C=C\[C@@H](O)CCCC(=O)O [LTB4, leukotriene B4]
- Attenuation of H,K-ATPase activity [1]: significant attenuation
- Inhibitory activity against H,K-ATPase [1]: neither leukotriene showed any inhibitory activity

Compound: CCCCC/C=C\C\C=C/C=C/C=C/[C@@H](SC[C@H](N)C(=O)NCC(=O)O)[C@@H](O)CCCC(=O)O [LTD4, leukotriene D4]
- Attenuation of H,K-ATPase activity [1]: significant attenuation
- Inhibitory activity against H,K-ATPase [1]: neither leukotriene showed any inhibitory activity

Compound: CCCCC[C@H](O)/C=C/[C@H]1[C@H](O)CC(=O)[C@@H]1C/C=C\CCCC(=O)O [PGE2, prostaglandin E2]
- pIC50 [1]: 4.82
- Inhibitory effect on pig gastric H,K-ATPase (gastric H,K-ATPase; pig, previous study): no inhibitory effect

Compound: CS(=O)(=O)Nc1ccc([N+](=O)[O-])cc1OC1CCCCC1 [NS 398]
- Effect on acid accumulation by isolated rabbit parietal cells [2]: no effect
- Inhibitory effect on microsomal H,K-ATPase activity ([1]; concentrations up to 10^-4 M): without inhibitory effects
